The target in data set [1] is T1, Beta-1,4-galactosyltransferase 1 (Bos taurus) (UniProt P08037).
T1 sequence (whole entry): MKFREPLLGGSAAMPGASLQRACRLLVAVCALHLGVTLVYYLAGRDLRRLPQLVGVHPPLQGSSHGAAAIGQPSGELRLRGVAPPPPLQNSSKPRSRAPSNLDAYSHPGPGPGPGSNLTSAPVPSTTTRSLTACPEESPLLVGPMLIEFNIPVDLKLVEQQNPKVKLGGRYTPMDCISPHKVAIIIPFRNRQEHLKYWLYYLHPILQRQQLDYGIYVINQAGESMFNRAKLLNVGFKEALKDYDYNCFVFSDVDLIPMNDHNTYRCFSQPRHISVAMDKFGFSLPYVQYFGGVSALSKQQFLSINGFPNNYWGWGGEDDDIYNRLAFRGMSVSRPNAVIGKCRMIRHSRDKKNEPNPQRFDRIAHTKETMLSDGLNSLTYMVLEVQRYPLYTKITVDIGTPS
The experiment in a line: Ratio of Km for the compound to Km for UDP-Gal in bovine beta-1,4-GalT.

A short description of data set [2]: Binding affinity to Neisseria meningitidis alpha-1,4-GalT after 15 mins by competitive binding assay.
Data set [3] is described as follows: Drug uptake in human HL60 cell endoplasmic reticulum at 100 uM after 24 hrs by confocal fluorescence microscopy. It counts as ADME, cell-based. The following applies: hl-60, 24 h. In outline:
(§1)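 HL-60 cells were grown in RPMI 1640 with 16.7% (v/v) heat-inactivated FCS, L-glutamine and PenStrep. They were seeded at 10^6 cells/mL onto a glass coverslip and kept 24 h at 37 °C, 5% CO2 with the sodium-salt analogue at 100 μM. The coverslip was washed with medium to remove extracellular fluorophore. The compound's intrinsic blue fluorescence (λem 434 nm) was imaged by confocal microscopy at 364 nm.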

Data set [4] is described as follows: Drug uptake in human HL60 cell golgi apparatus at 100 uM after 24 hrs by confocal fluorescence microscopy. It counts as ADME, cell-based. The following applies: hl-60, 24 h. In short, it runs like this:
as §1

A short description of data set [5]: Inhibition of Neisseria meningitidis alpha-1,4-GalT after 15 mins by Dixon plot analysis. In short, it runs like this:
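Radiochemical transfer assay with DTT-activated N. meningitidis LgtC (0.010 ng): UDP-Gal 0.57 μM plus UDP-[3H]-Gal, Lacβ-O(CH2)8CO2Me 2 mM, DTT 1.7 mM, inhibitor 0–12.5 μM, in A/B buffer pH 7. Incubated 15 min at 37 °C, stopped with water.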

The target of data set [6] is N-acetyllactosaminide alpha-1,3-galactosyltransferase (Bos taurus, UniProt P14769). The experiment in a line: Inhibition of alpha-1,3-GalT in bovine after 15 mins by Dixon plot analysis. In short, it runs like this: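 Bovine α-1,3-GalT (1.3 μg) in A/B buffer pH 7 with UDP-Gal 76 μM plus UDP-[3H]-Gal, Lacβ-O(CH2)8CO2Me 500 μM, and inhibitor 0–62.5 μM. Incubated 15 min at 37 °C, stopped with water; radiolabeled galactose transfer measured.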
Sequence of N-acetyllactosaminide alpha-1,3-galactosyltransferase (P14769 whole entry): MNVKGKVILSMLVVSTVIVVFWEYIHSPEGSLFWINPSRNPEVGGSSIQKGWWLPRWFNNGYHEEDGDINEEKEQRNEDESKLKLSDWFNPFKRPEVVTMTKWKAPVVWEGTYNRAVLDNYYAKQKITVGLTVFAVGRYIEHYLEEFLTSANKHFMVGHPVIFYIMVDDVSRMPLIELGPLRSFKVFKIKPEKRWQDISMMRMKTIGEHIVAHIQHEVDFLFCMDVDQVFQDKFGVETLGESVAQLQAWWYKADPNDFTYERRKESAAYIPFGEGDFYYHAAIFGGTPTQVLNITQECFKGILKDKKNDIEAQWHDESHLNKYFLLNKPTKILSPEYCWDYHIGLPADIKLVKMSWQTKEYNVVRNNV

Data set [7] in a line: Inhibition of human GTB after 15 mins by Dixon plot analysis. In short, it runs like this:
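Radiochemical assay on human GTB (0.049 ng): UDP-Gal 26 μM with UDP-[3H]-Gal, Fucα1,2Galβ-O(CH2)7CH3 acceptor 500 μM, inhibitor 0–62.5 μM, in A/B buffer pH 7. Incubated 15 min at 37 °C, then quenched with water.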

Data set [8] has as its system Neisseria meningitidis. Briefly: Binding affinity to Neisseria meningitidis alpha-1,4-GalT after 10 mins by fluorescence quenching assay. In short, it runs like this:
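Titration of the fluorescent donor analogue (200 nM final) with LgtC protein stock diluted 1/5 to 1/640 (eight dilutions) in A/B buffer (50 mM MOPS pH 7.0, 20 mM MnCl2, 1 mg/mL BSA). Emission read after 10 min at 37 °C (excitation 350 nm, emission 430 nm) and plotted against enzyme dilution. Run in triplicate.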

Data set [9] deals with Neisseria meningitidis. Briefly: Binding affinity to Neisseria meningitidis alpha-1,4-GalT by fluorescence quenching assay in presence of unlabeled UDP-Gal and UDP.

The source made the active and inactive calls. No cut-off for these calls is given here.

Regarding `O=Cc1ccc(-c2cn([C@@H]3O[C@H](COP(=O)(O)OP(=O)(O)O[C@H]4O[C@H](CO)[C@H](O)[C@H](O)[C@H]4O)[C@@H](O)[C@H]3O)c(=O)[nH]c2=O)s1` [listing 1 of 2 here], the Ratio in data set [1] is 2.
With `O=c1ccn([C@@H]2O[C@H](COP(=O)(O)OP(=O)(O)O)[C@@H](O)[C@H]2O)c(=O)[nH]1` [URIDINE_DIPHOSPHATE], in [2], the IC50 (usually the concentration that gives 50% inhibition) worked out at 46 µM.
`O=Cc1ccc(-c2cn([C@@H]3O[C@H](COP(=O)([O-])OP(=O)([O-])CC[C@H]4O[C@H](CO)[C@H](O)[C@H](O)[C@H]4O)[C@@H](O)[C@H]3O)c(=O)[nH]c2=O)s1.[Na+].[Na+]`: the Drug uptake result in data set [3] and in data set [4] was “Active” throughout.
As for `O=Cc1ccc(-c2cn([C@@H]3O[C@H](COP(=O)(O)OP(=O)(O)CC[C@H]4O[C@H](CO)[C@H](O)[C@H](O)[C@H]4O)[C@@H](O)[C@H]3O)c(=O)[nH]c2=O)s1` [listing 1 of 2 here], the Ki (as a rule, the dissociation constant of the complex between target and ligand, obtained from inhibition or displacement) in [5] was 1.7 µM; in [6], 18 µM; in data set [7], 3.8 µM.
With `O=c1[nH]c(=O)n([C@@H]2O[C@H](COP(=O)(O)OP(=O)(O)O[C@H]3O[C@H](CO)[C@H](O)[C@H](O)[C@H]3O)[C@@H](O)[C@H]2O)cc1-c1ccco1`, the Ki in data set [5] came to 1.9 µM; in [6] it was 90 µM; in [7] it was 33 µM. Also, the Ratio in [1] came to 2.
`O=Cc1ccc(-c2cn([C@@H]3O[C@H](COP(=O)([O-])OP(=O)([O-])O[C@H]4O[C@H](CO)[C@H](O)[C@H](O)[C@H]4O)[C@@H](O)[C@H]3O)c(=O)[nH]c2=O)s1.[Na+].[Na+]`: the Drug uptake entry in data set [3] and in data set [4] was “Active” throughout.
As for `O=Cc1ccc(-c2cn([C@@H]3O[C@H](COP(=O)(O)OP(=O)(O)CC[C@H]4O[C@H](CO)[C@H](O)[C@H](O)[C@H]4O)[C@@H](O)[C@H]3O)c(=O)[nH]c2=O)s1` [listing 2 of 2 here], the Activity result in data set [8] was “Dose-dependent effect”. Further, the result in data set [9] was inactive.
With `O=c1[nH]c(=O)n([C@@H]2O[C@H](COP(=O)(O)OP(=O)(O)O[C@H]3O[C@H](CO)[C@H](O)[C@H](O)[C@H]3O)[C@@H](O)[C@H]2O)cc1-c1ccccc1`, the Ki in [5] stood at 6 µM; in data set [6] it was 76 µM; in [7], 48 µM. For the same compound, the Ratio in [1] is 6.
In the case of `COc1ccc(-c2cn([C@@H]3O[C@H](COP(=O)(O)OP(=O)(O)O[C@H]4O[C@H](CO)[C@H](O)[C@H](O)[C@H]4O)[C@@H](O)[C@H]3O)c(=O)[nH]c2=O)cc1`, in data set [1], the Ratio was determined as 3.3.
As for `O=Cc1ccc(-c2cn([C@@H]3O[C@H](COP(=O)(O)OP(=O)(O)O[C@H]4O[C@H](CO)[C@H](O)[C@H](O)[C@H]4O)[C@@H](O)[C@H]3O)c(=O)[nH]c2=O)s1` [listing 2 of 2 here], the values for the Ki in data set [5] and in [7] were 0.45 µM and 2.4 µM, respectively.

Values taken from ChEMBL document CHEMBL2069297, “Inhibition of galactosyltransferases by a novel class of donor analogues” (J Med Chem, 2012).
